From ChEMBL document CHEMBL1121810, “Antihypertensive activity of 6-arylpyrido[2,3-d]pyrimidin-7-amine derivatives” (1981)

Legend:
Format in all cases: functional
[1] = system: Rattus norvegicus; assay: Effect on heart rate of spontaneously hypertensive rats, 24 hr after peroral administration at 50 mg/kg; conditions: route oral
How it was run: (§1)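 Heart rate was derived from the pulsatile arterial pressure signal in conscious catheterized male SHR (22-24 weeks, 250-350 g), with continuous monitoring sampled 3 min per 30 min. Drug was given by gavage as a 4% gum acacia suspension at 2 mL/kg, dose as free base, to groups of 3-4 rats with mean pressure >150 mmHg. Individual 30-min means were compared with pretreatment values.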

[2] = system: Rattus norvegicus; assay: Effect on heart rate of spontaneously hypertensive rats, 10 hr after peroral administration at 50 mg/kg; conditions: route oral; how it was run: as §1
[3] = system: Rattus norvegicus; assay: Effect on heart rate of spontaneously hypertensive rats, 2 hr after peroral administration at 50 mg/kg; conditions: route oral; how it was run: as §1
[4] = system: Rattus norvegicus; assay: (§2) Max effect on heart rate of spontaneously hypertensive rats, 3-5 hr after peroral administration of 3 mg/kg of compound; conditions: route oral; how it was run: as §1
[5] = system: Rattus norvegicus; assay: as §2; conditions: route oral; how it was run: as §1; remark: listed apart in the source
[6] = system: Rattus norvegicus; assay: Maximum percent decrease in heart rate of spontaneously hypertensive rats, 24 hours after peroral administration of 50 mg/kg of compound; conditions: route oral; how it was run: as §1
[7] = system: Rattus norvegicus; assay: Max effect on heart rate of spontaneously hypertensive rats, 3-5 hr after peroral administration of 10 mg/kg of compound; conditions: route oral; how it was run: as §1
[8] = system: Rattus norvegicus; assay: Max effect on heart rate of spontaneously hypertensive rats, 3-5 hr after peroral administration of 3 mg/kg of compound; significant decrease observed on 2nd and 3rd days; conditions: route oral; how it was run: as §1
[9] = system: Rattus norvegicus; assay: Max effect on heart rate of spontaneously hypertensive rats, 3-5 hr after peroral administration of 10 mg/kg of compound; significant decrease observed on 2nd and 3rd days; conditions: route oral; how it was run: as §1
[10] = system: Rattus norvegicus; assay: Maximum percent decrease in heart rate of spontaneously hypertensive rats, 4 hours after peroral administration of 50 mg/kg of compound; conditions: route oral; how it was run: as §1
[11] = system: Rattus norvegicus; assay: Effect on heart rate of spontaneously hypertensive rats, 2 hr after peroral administration of 10 mg/kg of compound; conditions: route oral; how it was run: as §1
[12] = system: Rattus norvegicus; assay: Effect on heart rate of spontaneously hypertensive rats, 10 hr after peroral administration of 3 mg/kg of compound; conditions: route oral; how it was run: as §1
[13] = system: Rattus norvegicus; assay: Effect on heart rate of spontaneously hypertensive rats, 2 hr after peroral administration of 3 mg/kg of compound; conditions: route oral; how it was run: as §1
[14] = system: Rattus norvegicus; assay: Effect on heart rate of spontaneously hypertensive rats, 24 hr after peroral administration of 10 mg/kg of compound; conditions: route oral; how it was run: as §1
[15] = system: Rattus norvegicus; assay: Maximum percent decrease in heart rate of spontaneously hypertensive rats, 10 hours after peroral administration of 50 mg/kg of compound; conditions: route oral; how it was run: as §1
[16] = system: Rattus norvegicus; assay: Effect on heart rate of spontaneously hypertensive rats, 24 hr after peroral administration of 3 mg/kg of compound; conditions: route oral; how it was run: as §1
[17] = organism: Rattus norvegicus; assay: Dose required to lower blood pressure by 30mmHg, 5-h post treatment
How it was run: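 Conscious male SHR (22-24 weeks, 250-350 g) with indwelling catheters for continuous blood pressure and heart rate monitoring; only rats with mean pressure >150 mmHg and pulse pressure >25 mmHg were used. Oral gavage of a suspension in 4% gum acacia (2 mL/kg), doses as free base, groups of 3-4. Mean pressure was sampled 3 min per 30 min and compared with pretreatment; the value is the dose lowering pressure by 30 mmHg at 5 h.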

[18] = system: Rattus norvegicus; assay: Effect on heart rate of spontaneously hypertensive rats, 10 hr after peroral administration of 10 mg/kg of compound; conditions: route oral; how it was run: as §1
[19] = system: Rattus norvegicus; assay: Effect on heart rate of spontaneously hypertensive rats, 18 hr after peroral administration of 10 mg/kg of compound; conditions: route oral; how it was run: as §1
[20] = system: Rattus norvegicus; assay: Maximum percent decrease in heart rate of spontaneously hypertensive rats, 6 hours after peroral administration of 50 mg/kg of compound; conditions: route oral
How it was run: (§3)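 Conscious male SHR (Kyoto-Wistar origin, 22-24 weeks, 250-350 g; mean BP >150 mmHg, pulse pressure >25 mmHg) with indwelling catheters, ~0.8 mL heparinized saline/day. Dosed by gavage as a 4% gum acacia suspension, 2 mL/kg, free-base doses, 3-4 rats per group. Heart rate was derived from the pulsatile pressure signal, sampled 3 min every 30 min, and 30-min means were compared with pretreatment values.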

[21] = system: Rattus norvegicus; assay: Maximum percent decrease in heart rate of spontaneously hypertensive rats, 8 hr after peroral administration of 50 mg/kg of compound; conditions: route oral; how it was run: as §3
[22] = system: Rattus norvegicus; assay: Effect on heart rate of spontaneously hypertensive rats, 24 hours after peroral administration of 50 mg/kg of compound; conditions: route oral; how it was run: as §1
[23] = system: Rattus norvegicus; assay: Effect on heart rate of spontaneously hypertensive rats,24hours after peroral administration of 10 mg/kg of compound; conditions: route oral; how it was run: as §1

## Nc1nc2ncncc2cc1-c1c(Cl)cccc1Cl
[1]
  Activity rating: 2
[2]
  Activity rating: 0
[3]
  Activity rating: 0
[4]
  Activity rating: 0
[5]
  Activity rating: 0
[6]
  Decrease: 22%
[7]
  Activity rating: 0
[8]
  Activity rating: 0
[9]
  Activity rating: 0

## Cc1ncc2cc(-c3ccccc3C)c(N)nc2n1
[10]
  Decrease: 22%
[1]
  Activity rating: 1
[2]
  Activity rating: 1
[3]
  Activity rating: 1

## Cc1ncc2cc(-c3c(Cl)cccc3Cl)c(N)nc2n1
[11]
  Activity rating: 1
[1]
  Activity rating: 3
[12]
  Activity rating: 1
[2]
  Activity rating: 3
[13]
  Activity rating: 1
[3]
  Activity rating: 1
[14]
  Activity rating: 1
[15]
  Decrease: 32%
[16]
  Activity rating: 1
[17]
  ED30: 17 mg/kg
  LD50: > 7000 mg/kg
[18]
  Activity rating: 1

## Cc1ncc2cc(-c3c(Br)cccc3Br)c(N)nc2n1
[11]
  Activity rating: 1
[1]
  Activity rating: 2
[2]
  Activity rating: 2
[3]
  Activity rating: 2
[19]
  Activity rating: 1
[20]
  Decrease: 28%
[18]
  Activity rating: 2

## Cc1ncc2cc(-c3ccccc3Cl)c(N)nc2n1
[1]
  Activity rating: 1
[2]
  Activity rating: 1
[3]
  Activity rating: 0
[21]
  Decrease: 16%

## Nc1nc2ncncc2cc1-c1ccccc1Cl
[22]
  Activity rating: 0
[2]
  Activity rating: 0
[3]
  Activity rating: 0

## Nc1ncc2cc(-c3c(Cl)cccc3Cl)c(N)nc2n1
[11]
  Activity rating: 0
[1]
  Activity rating: 2
[2]
  Activity rating: 1
[3]
  Activity rating: 0
[6]
  Decrease: 18%
[23]
  Activity rating: 1
[18]
  Activity rating: 0
